In ChEMBL document CHEMBL1128396, “Synthesis and biological evaluation of a series of new parenteral optically active 3-[[(N-alkylpyridinium-4'-yl)thio]methyl]-2-oxaisocephems” (1995):

Assays:
Assay type in all cases: functional
[1] = system: Staphylococcus aureus; assay: Antibacterial activity was determined against Methicillin-resistant Staphylococcus aureus (MRSA) 5038 (Gram-positive)
[2] = system: Serratia marcescens; assay: Antibacterial activity was determined against Serratia marcescens ATCC 12648 (Gram-negative)
Outline: (§1)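 2-fold agar dilution on Müller-Hinton agar. Overnight broth cultures were diluted to about 10^6 CFU/mL, and 10^4 CFU/spot was applied to plates with graded drug concentrations. Plates were incubated 18 h at 37 °C.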

[3] = system: Enterococcus faecalis; assay: Antibacterial activity was determined against Enterococcus faecalis ATCC 21212 (Gram-positive); outline: as §1
[4] = system: Klebsiella pneumoniae; assay: Antibacterial activity was determined against Klebsiella pneumoniae NCTC 9632 (Gram-negative); outline: as §1
[5] = system: Staphylococcus aureus; assay: Antibacterial activity was determined against Staphylococcus aureus FDA 209P (Gram-positive); outline: as §1
[6] = system: Escherichia coli; assay: Antibacterial activity was determined against Escherichia coli NIHJ JC-2 (Gram-negative); outline: as §1
[7] = system: Staphylococcus epidermidis; assay: Antibacterial activity was determined against Staphylococcus epidermidis ATCC 12228 (Gram-positive); outline: as §1
[8] = system: Pseudomonas aeruginosa; assay: Antibacterial activity was determined against Pseudomonas aeruginosa ATCC 10145 (Gram-negative); outline: as §1
[9] = system: Mus musculus; assay: Antibacterial activity was determined against MRSA 5129 at a challenge dose of 1.38*10e8 (cells/mouse) administered subcutaneously; conditions: sc
Outline: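 Male ICR mice (~20 g, 10 per dose group) were challenged intraperitoneally with 0.5 mL of about 10-100 times the LD50. Inoculum was an overnight 37 °C tryptic soy broth culture suspended in fresh broth with 5% gastric mucin. Various subcutaneous doses were given 1 h post-infection. Survivors were counted on day 7, and ED50 with 95% confidence limits was derived by probit.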

[10] = system: Mus musculus; assay: Antibacterial activity was determined against Escherichia coli 29 at a challenge dose of 1.35*10e6 (cells/mouse) administered subcutaneously; conditions: sc
Outline: (§2)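 Cultures were grown overnight at 37 °C in tryptic soy broth (S. aureus, MRSA, E. faecalis) or Müller-Hinton broth (E. coli, S. pneumoniae). Graded doses were given subcutaneously 1 h post-infection. ED50 was calculated by probit from day-7 survival, with 95% confidence limits.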

[11] = system: Mus musculus; assay: Antibacterial activity was determined against MRSA 5038 at a challenge dose of 1.00*10e7 (cells/mouse) administered subcutaneously; conditions: sc; outline: as §2
[12] = system: Mus musculus; assay: Antibacterial activity was determined against Staphylococcus aureus Smith at a challenge dose of 1.32*10e7 (cells/mouse) (sc) administered; outline: as §2
[13] = system: Staphylococcus aureus; assay: […] was determined against MRSA 5129
[14] = system: Mus musculus; assay: Antibacterial activity was determined against Staphylococcus aureus Smith at a challenge dose of 1.32*10e7 (cells/mouse) administered subcutaneously; conditions: sc; outline: as §2

| SMILES | MIC [1] [µg/mL] | MIC [2] [µg/mL] | MIC [3] [µg/mL] | MIC [4] [µg/mL] | MIC [5] [µg/mL] | MIC [6] [µg/mL] | MIC [7] [µg/mL] | MIC [8] [µg/mL] | ED50 [9] [mg/kg] | ED50 [10] [mg/kg] | ED50 [11] [mg/kg] | ED50 [12] [mg/kg] | MIC [13] [µg/mL] | ED50 [14] [mg/kg] |
| --- | --- | --- | --- | --- | --- | --- | --- | --- | --- | --- | --- | --- | --- | --- |
| CC(C)=CC[n+]1ccc(SCC2=C(C(=O)O)N3C(=O)[C@@H](NC(=O)/C(=N\OC4CCCC4)c4csc(N)n4)[C@H]3CO2)cc1.O=S(=O)([O-])O | 12.5 | 1.56 | 1.56 | 0.78 | 0.2 | 0.78 | 0.2 | 12.5 |  |  |  |  |  |  |
| C[n+]1ccc(SCC2=C(C(=O)O)N3C(=O)[C@@H](NC(=O)/C(=N\OC4CCCC4)c4csc(N)n4)[C@H]3CO2)cc1.O=S(=O)([O-])O | 3.13 | 1.56 | 1.56 | 0.2 | 0.05 | 0.39 | 0.05 | 6.25 | 3.91 | 0.09 | 3.4 | 0.08 | 6.25 |  |
| Nc1nc(/C(=N/OC2CCCC2)C(=O)N[C@@H]2C(=O)N3C(C(=O)O)=C(CSc4cc[n+](CC(=O)c5ccccc5)cc4)OC[C@H]23)cs1.O=S(=O)([O-])O | 12.5 | 3.13 | 1.56 | 1.56 | 0.2 | 1.56 | 0.39 | 25 |  |  |  |  |  |  |
| Nc1nc(/C(=N/OC2CCCC2)C(=O)N[C@@H]2C(=O)N3C(C(=O)O)=C(CSc4cc[n+](CC(=O)N5CCOCC5)cc4)OC[C@H]23)cs1.O=S(=O)([O-])O | 12.5 | 1.56 | 1.56 | 0.78 | 0.2 | 0.78 | 0.2 | 6.25 |  |  |  |  |  |  |
| C#CC[n+]1ccc(SCC2=C(C(=O)O)N3C(=O)[C@@H](NC(=O)/C(=N\OC4CCCC4)c4csc(N)n4)[C@H]3CO2)cc1.O=S(=O)([O-])O | 6.25 | 1.56 | 1.56 | 0.39 | 0.2 | 0.39 | 0.1 | 6.25 |  |  |  |  |  |  |
| N#CC[n+]1ccc(SCC2=C(C(=O)O)N3C(=O)[C@@H](NC(=O)/C(=N\OC4CCCC4)c4csc(N)n4)[C@H]3CO2)cc1.O=S(=O)([O-])O | 12.5 | 1.56 | 1.56 | 0.39 | 0.2 | 0.39 | 0.2 | 6.25 |  |  |  |  |  |  |
| CC(=O)C[n+]1ccc(SCC2=C(C(=O)O)N3C(=O)[C@@H](NC(=O)/C(=N\OC4CCCC4)c4csc(N)n4)[C@H]3CO2)cc1.O=S(=O)([O-])O | 6.25 | 0.78 | 0.78 | 0.39 | 0.2 | 0.39 | 0.2 | 6.25 |  |  | 2.76 |  |  | 0.18 |
| CNC(=O)C[n+]1ccc(SCC2=C(C(=O)O)N3C(=O)[C@@H](NC(=O)/C(=N\OC4CCCC4)c4csc(N)n4)[C@H]3CO2)cc1.O=S(=O)([O-])O | 6.25 | 1.56 | 1.56 | 0.39 | 0.2 | 0.78 | 0.2 | 12.5 |  |  | 2.27 |  |  | 0.18 |
| CC(C)(C)C(=O)C[n+]1ccc(SCC2=C(C(=O)O)N3C(=O)[C@@H](NC(=O)/C(=N\OC4CCCC4)c4csc(N)n4)[C@H]3CO2)cc1.O=S(=O)([O-])O | 6.25 | 3.13 | 1.56 | 1.56 | 0.2 | 1.56 | 0.39 | 25 |  |  |  |  |  |  |
